Experiments:
[1] = biological target: T1, Alpha-1D adrenergic receptor (Homo sapiens, UniProt P25100); assay: Activation of recombinant human adrenergic, alpha-1D receptor expressed in rat-1 fibroblasts assayed via calcium mobilization through Gq coupled PLC pathway; format: functional
T1 sequence (P25100 whole entry): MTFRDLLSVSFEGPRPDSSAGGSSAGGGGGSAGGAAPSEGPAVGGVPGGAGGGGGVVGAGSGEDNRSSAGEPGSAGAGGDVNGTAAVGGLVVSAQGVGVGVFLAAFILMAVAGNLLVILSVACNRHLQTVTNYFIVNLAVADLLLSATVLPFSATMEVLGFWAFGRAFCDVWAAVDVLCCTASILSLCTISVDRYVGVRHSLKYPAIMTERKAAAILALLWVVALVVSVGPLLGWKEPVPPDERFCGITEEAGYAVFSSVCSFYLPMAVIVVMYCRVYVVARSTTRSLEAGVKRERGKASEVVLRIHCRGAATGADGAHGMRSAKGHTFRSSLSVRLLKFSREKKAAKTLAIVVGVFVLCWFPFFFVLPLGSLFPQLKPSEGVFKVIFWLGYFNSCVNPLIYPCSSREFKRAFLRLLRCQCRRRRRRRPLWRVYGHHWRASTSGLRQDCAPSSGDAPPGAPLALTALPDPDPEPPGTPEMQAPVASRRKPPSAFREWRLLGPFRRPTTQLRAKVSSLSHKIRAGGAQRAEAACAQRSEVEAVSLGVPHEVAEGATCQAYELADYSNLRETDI
Outline: (§1)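 Rat-1 fibroblasts stably expressing cloned human α1A (clone #137-12), α1B (clone #37-11) or α1D (clone #16-7) adrenoceptor were loaded with the Calcium Green calcium-sensitive dye. Gq/PLC-coupled calcium mobilization was read on a FLIPR. Eleven-point concentration–response curves, with a top concentration typically 5 μM, were normalized to the 40 μM phenylephrine response to give pEC50 and % efficacy. Values are the mean of ≥2 experiments.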

[2] = biological target: T2, Alpha-1A adrenergic receptor (Homo sapiens, UniProt P35348); assay: Activation of recombinant human adrenergic,alpha-1A receptor expressed in rat-1 fibroblasts determined via calcium mobilization through Gq coupled PLC pathway; format: functional; outline: as §1
T2 sequence (P35348 whole entry): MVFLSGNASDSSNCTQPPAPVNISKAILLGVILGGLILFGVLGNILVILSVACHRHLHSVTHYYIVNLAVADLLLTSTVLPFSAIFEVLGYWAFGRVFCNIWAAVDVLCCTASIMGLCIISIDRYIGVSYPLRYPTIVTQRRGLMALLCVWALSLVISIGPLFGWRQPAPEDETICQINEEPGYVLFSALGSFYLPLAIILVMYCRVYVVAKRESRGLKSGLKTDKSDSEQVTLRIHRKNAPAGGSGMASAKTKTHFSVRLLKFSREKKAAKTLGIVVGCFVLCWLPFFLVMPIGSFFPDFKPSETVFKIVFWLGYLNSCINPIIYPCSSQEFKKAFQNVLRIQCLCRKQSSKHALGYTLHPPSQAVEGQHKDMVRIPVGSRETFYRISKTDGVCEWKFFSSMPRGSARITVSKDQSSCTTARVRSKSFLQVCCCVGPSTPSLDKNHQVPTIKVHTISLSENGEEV

[3] = biological target: T3, Alpha-1B adrenergic receptor (Homo sapiens, UniProt P35368); assay: Activation of recombinant human adrenergic, alpha-1B receptor expressed in rat-1 fibroblasts determined via calcium mobilization through Gq coupled PLC pathway; format: functional; outline: as §1
T3 sequence (P35368 whole entry): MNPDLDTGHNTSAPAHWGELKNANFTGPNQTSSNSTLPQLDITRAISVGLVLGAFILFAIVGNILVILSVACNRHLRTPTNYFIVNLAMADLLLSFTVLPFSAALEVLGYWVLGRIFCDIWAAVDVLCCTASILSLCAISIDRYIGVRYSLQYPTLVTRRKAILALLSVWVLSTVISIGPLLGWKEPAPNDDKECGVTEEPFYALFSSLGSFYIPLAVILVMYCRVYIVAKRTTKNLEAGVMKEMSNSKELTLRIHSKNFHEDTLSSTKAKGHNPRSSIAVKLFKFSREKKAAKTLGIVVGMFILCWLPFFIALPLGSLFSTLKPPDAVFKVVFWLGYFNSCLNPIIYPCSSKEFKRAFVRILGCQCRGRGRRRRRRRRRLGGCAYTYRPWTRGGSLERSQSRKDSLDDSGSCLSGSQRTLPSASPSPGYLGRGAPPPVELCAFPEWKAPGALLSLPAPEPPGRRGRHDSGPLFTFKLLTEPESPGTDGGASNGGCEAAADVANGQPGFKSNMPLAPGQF

[4] = biological target: T4, Alpha-1A adrenergic receptor (Homo sapiens) (UniProt P35348); assay: Ability to activate cloned human alpha-1A receptor expressed in rat-1 fibroblasts via calcium mobilization through Gq coupled PLC pathway expressed as percent of phenylephrine (40 uM) response; format: functional; outline: as §1
T4 sequence (whole entry): T2 sequence (P35348 whole entry)

[5] = biological target: T1, Alpha-1D adrenergic receptor; assay: Binding affinity of compound towards human Alpha-1D adrenergic receptor expressed in rat-1 fibroblast membranes; format: cell membranes
Outline: (§2)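 Radioligand binding was run on membranes from Rat-1 fibroblasts expressing human α1A, α1B or α1D adrenoceptor. Affinity is reported as pIC50 (±SEM), the mean of at least two experiments.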

[6] = biological target: T3, Alpha-1B adrenergic receptor; assay: Binding affinity of compound towards human Alpha-1B adrenergic receptor expressed in rat fibroblast membranes; format: cell membranes, Membrane; outline: as §2
[7] = biological target: T2, Alpha-1A adrenergic receptor; assay: Binding affinity of compound towards Alpha-1A adrenergic receptor using membranes prepared from Rat-1 fibroblasts expressing human Alpha-1A adrenergic receptor; outline: as §2
[8] = biological target: T5, Alpha-1D adrenergic receptor (Homo sapiens) (UniProt P25100); assay: Ability to activate human alpha-1D receptor expressed in rat-1 fibroblasts as calcium mobilization through Gq coupled PLC pathway relative to phenylephrine response; format: functional; outline: as §1
T5 sequence (whole entry): T1 sequence (P25100 whole entry)

[9] = biological target: T6, Alpha-1B adrenergic receptor (Homo sapiens) (UniProt P35368); assay: Activation of human alpha-1B receptor expressed in rat-1 fibroblasts by calcium mobilization of Gq coupled PLC as percent phenylephrine (40 uM) response; format: functional; outline: as §1
T6 sequence (whole entry): T3 sequence (P35368 whole entry)

Row | SMILES | EC50 [1] [µM] | EC50 [2] [µM] | EC50 [3] [µM] | Max [4] [%] | IC50 [5] [µM] | IC50 [6] [µM] | IC50 [7] [µM] | Max [8] [%] | Max [9] [%]
1 | c1ccc(-c2ccccc2OCC2=NCCN2)nc1 | > 100 | 0.0126 | > 100 |  | 1.12 | 2.04 | 0.115 |  | 
2 | c1cnc(-c2ccccc2OCC2=NCCN2)nc1 | > 100 | 1.26 | > 100 | 90 |  |  |  |  | 
3 | c1ccc(-c2ccncn2)c(OCC2=NCCN2)c1 | > 100 | > 100 | > 100 |  |  |  |  |  | 
4 | Cc1csc(-c2ccccc2OCC2=NCCN2)n1 | > 100 | 0.0251 | > 100 | 104 |  |  |  |  | 
5 | c1ccc(-c2ncc[nH]2)c(OCC2=NCCN2)c1 | > 100 | 0.1 | > 100 | 122 |  |  |  |  | 
6 | Cn1nccc1-c1ccccc1OCC1=NCCN1 | > 100 | 0.0398 | > 100 | 107 |  |  |  |  | 
7 | Cc1cnsc1-c1ccccc1OCC1=NCCN1 | > 100 | 0.0126 | > 100 | 104 |  |  |  |  | 
8 | c1coc(-c2ccccc2OCC2=NCCN2)c1 | > 100 | 0.00126 | 0.01 | 106 |  |  |  |  | 110
9 | Cc1ccoc1-c1ccccc1OCC1=NCCN1 | > 100 | 0.00316 | > 100 | 99 | 0.417 | 0.776 | 0.0347 |  | 
10 | c1ccc(-c2cc[nH]n2)c(OCC2=NCCN2)c1 | > 100 | 0.00501 | 0.0794 | 119 |  |  |  |  | 39
11 | CS(=O)(=O)Nc1ccc(F)c([C@@H](O)CN)c1 [NS-49] | > 100 | 0.316 | > 100 | 86 |  |  |  |  | 
12 | c1ccc(-c2ccccc2OCC2=NCCN2)cc1 | > 100 | 0.00316 | > 100 |  | 0.324 | 0.741 | 0.0275 |  | 
13 | Cc1cccc(-c2ccccc2OCC2=NCCN2)n1 | > 100 | 0.126 | > 100 | 80 |  |  |  |  | 
14 | c1ccc(-c2cnccn2)c(OCC2=NCCN2)c1 | > 100 | 0.00251 | 0.631 | 97 |  |  |  |  | 46
15 | Cc1cc(-c2ccccc2OCC2=NCCN2)sn1 | > 100 | 0.158 | > 100 | 75 |  |  |  |  | 
16 | Cc1ccnc(-c2ccccc2OCC2=NCCN2)c1 | > 100 | > 100 | > 100 |  | 1.41 | 2.45 | 1.29 |  | 

Further lines, results first:

Row | EC50 [1] [µM] | EC50 [2] [µM] | EC50 [3] [µM] | Max [4] [%] | IC50 [5] [µM] | IC50 [6] [µM] | IC50 [7] [µM] | Max [8] [%] | Max [9] [%] | SMILES
17 | > 100 | > 100 | > 100 |  |  |  |  |  |  | c1ccc(-c2ccncc2)c(OCC2=NCCN2)c1
18 | > 100 | 0.0251 | > 100 | 97 |  |  |  |  |  | Cc1ccc(-c2ccccc2OCC2=NCCN2)s1
19 | 0.0158 | 0.001 | 0.00398 | 101 |  |  |  | 93 | 112 | c1csc(-c2ccccc2OCC2=NCCN2)c1
20 | 0.158 | 0.002 | 0.0794 | 109 | 0.257 | 1.29 | 0.0501 | 38 | 111 | c1cncc(-c2ccccc2OCC2=NCCN2)c1
21 | 0.0126 | 0.000251 | 0.0158 | 98 |  |  |  | 120 | 103 | c1ccc(-c2ccsc2)c(OCC2=NCCN2)c1
22 | 0.794 | 0.00794 | > 100 | 101 |  |  |  | 20 |  | c1ccc(-c2ccccc2NCC2=NCCN2)cc1
23 | > 5.01 | > 5.01 | > 5.01 |  |  |  |  |  |  | CCN(CC)C(=O)c1ccccc1OCC1=NCCN1
24 | 0.00631 | 0.00126 | 0.001 | 99 | 0.0537 | 0.269 | 0.0324 | 111 | 104 | c1c[nH]c(-c2ccccc2OCC2=NCCN2)c1
25 | 0.0316 | 0.00251 | 0.02 | 102 |  |  |  | 113 | 100 | c1ccc(-c2nccs2)c(OCC2=NCCN2)c1
26 | 0.0251 | 0.00501 | 0.0126 | 99 |  |  |  | 82 | 56 | c1ccc(-c2ccns2)c(OCC2=NCCN2)c1
27 | 0.00501 | 0.000501 | 0.00501 | 104 |  |  |  | 126 | 111 | c1ccc(-c2ccoc2)c(OCC2=NCCN2)c1
